Source: PubChem (The Scripps Research Institute Molecular Screening Center)
An excerpt weighted towards active compounds, which were near 2.4% of everything screened.
HTR5A ag: HTR5A agonists in luminescence cell assay, primary screen, counter-screen for OPRM1-OPRD1 heterodimer agonist project, full-deck HTS. 5-hydroxytryptamine receptor 5A (Homo sapiens), P47898. cell-based. activation, % at 9.3 µM. 0.61% of 340,000 active. AID 504692, 2011; in the data active = activation mostly above about 9.5%, no sharp cut-off; inactive = mostly below about 7.6%;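 also: 0% = cells with vehicle only and 100% = reference agonist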
Target sequence (P47898 whole entry, looked up): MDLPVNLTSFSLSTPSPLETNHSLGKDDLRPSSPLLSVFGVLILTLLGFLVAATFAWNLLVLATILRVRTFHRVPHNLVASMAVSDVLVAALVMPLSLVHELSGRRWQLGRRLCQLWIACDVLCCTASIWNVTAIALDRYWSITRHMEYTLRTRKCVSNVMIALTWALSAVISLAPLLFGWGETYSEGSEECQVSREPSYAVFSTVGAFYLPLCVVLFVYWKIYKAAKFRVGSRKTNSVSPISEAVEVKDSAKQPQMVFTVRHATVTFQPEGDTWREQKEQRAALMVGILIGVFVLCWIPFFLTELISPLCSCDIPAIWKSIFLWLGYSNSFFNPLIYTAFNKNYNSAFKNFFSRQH
OPRM1-OPRD1 inv: inverse agonists of MOR-DOR heterodimerization, primary screen, cell-based, luminescence | cell-based MOR-DOR heterodimer luminescence, inverse agonism | 0.21% of 340,000 active | inhibition, % at 9.3 µM | Mu-type opioid receptor (Homo sapiens) + Delta-type opioid receptor (Homo sapiens), … | AID 504357, 2011; in the data active = inhibition above about 22%, passing the limit was not always enough;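 also: 0% = cells with DMSO and 100% = wells without cells with DMSO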
MC4R antagonist: MC4R antagonists of cAMP signaling, primary screen, cell-based, TR-FRET, antagonist arm of biased-ligand search | Melanocortin receptor 4 (Homo sapiens), P32245 | MC4R-expressing cells, MTII-stimulated cAMP, LANCE TR-FRET | inhibition, % at 6.5 µM | 0.48% of 360,000 active | AID 540295, 2011;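 active = inhibition above its plate's cutoff, the mean of tested wells on that plate plus 3 SD, cut at about 29% in these data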;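 also: 0% = Melanotan II alone and 100% = Melanotan II plus saturating MCL0020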
Target sequence (P32245 whole entry, looked up): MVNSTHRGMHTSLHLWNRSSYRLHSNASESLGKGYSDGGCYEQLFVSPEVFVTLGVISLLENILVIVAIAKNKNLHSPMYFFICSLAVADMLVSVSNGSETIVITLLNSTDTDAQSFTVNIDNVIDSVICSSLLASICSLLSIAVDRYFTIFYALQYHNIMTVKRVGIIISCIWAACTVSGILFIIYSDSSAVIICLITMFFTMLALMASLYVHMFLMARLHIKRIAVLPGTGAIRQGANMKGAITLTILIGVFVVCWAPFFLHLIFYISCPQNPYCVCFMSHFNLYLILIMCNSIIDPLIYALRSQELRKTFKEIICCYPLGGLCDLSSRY
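system = U2OS cells with stable human MC4R expression | also added = Melanotan II challenge after compound preincubation | dosing = one concentration, 6.5 µM nominal | incubation = compound 30 min, challenge 1 h, detection 1 h | measured by = TR-FRET with Eu-cAMP and labeled anti-cAMP, 671 nm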
MC4R barr agon: MC4R agonists recruiting beta-arrestin, primary screen, cell-based, luminescence, agonist arm of biased-ligand search; Melanocortin receptor 4 (Homo sapiens), P32245; 0.98% of 360,000 active; U2OS MC4R beta-arrestin complementation; percent of melanotan II response, DMSO zero; AID 540308, 2011; activation, % at 8.9 µM;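 active = activation above a per-plate cutoff, the mean activation of sample wells on that plate plus 3 SD, cut at about 8% in these data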
OPRM1-OPRD1 ag: agonists of OPRM1-OPRD1 heterodimerization, primary screen, cell-based, luminescence | cells | AID 504326, 2011 | activation, % at 9.3 µM | Mu-type opioid receptor (Homo sapiens) + Delta-type opioid receptor (Homo sapiens), … | 0.3% of 340,000 active; in the data active = activation above about 18%;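 also: 0% = vehicle-treated cells and 100% = reference agonist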
HTR5A inv ag: HTR5A inverse agonists in luminescence cell assay, primary screen, counter-screen for OPRM1-OPRD1 heterodimer inverse agonist project, full-deck HTS; HTR5A cell line, inverse agonism; inhibition, % at 9.3 µM; 0.083% of 340,000 active; AID 504634, 2011; in the data active = inhibition mostly above about 23%, no sharp cut-off; inactive = mostly below about 18%;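 also: 0% = cells with DMSO and 100% = no-cell wells with DMSO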
MC4R barr conf: MC4R beta-arrestin agonists, retest, confirmation, cell-based, luminescence, U2OS | shares compounds with MC4R barr agon | U2OS MC4R beta-arrestin recruitment; scaled DMSO 0%, Melanotan II 100% | activation, % at 8.9 µM | 31% of 2,400 active;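 active = mean activation across replicates above the hit cutoff set in the earlier primary screen, cut at about 8% in these data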
MOR-DOR barr ag: agonists of MOR-DOR heterodimerization, counter-screen for MC4R biased agonist project, cell-based, luminescence; shares compounds with MC4R barr agon; U2OS PathHunter beta-arrestin, beta-gal luminescence; percent of deltorphin B response, DMSO zero; 5.8% of 2,400 active; activation, % at 9.2 µM; AID 602194, 2012;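 active = mean activation across replicates exceeds the hit threshold derived in the earlier primary screen, cut at about 18% in these data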;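 also: 100% = deltorphin B at 0.9 µM final and 0% = DMSO alone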
The depositor's hits bear a star; / = not tested or not shown.

SMILES	HTR5A ag	OPRM1-OPRD1 inv	MC4R antagonist	MC4R barr agon	OPRM1-OPRD1 ag	HTR5A inv ag	MC4R barr conf	MOR-DOR barr ag
COc1ccc(-c2csc(NC(=O)c3ccccc3C(=O)O)n2)cc1	-4.2	-0.4	3.2	-1.6	0.1	1.4	/	/
CC(=O)c1cccc(N/C=C\c2nnnn2-c2ccc(F)cc2)c1	2.8	-7.6	1.8	15.8*	1.7	2.0	6.0	3.4
O=C(Nc1ccc(-c2noc(COc3ccccc3Cl)n2)cc1)c1ccco1	12.2*	-10.5	0.3	26.8*	2.5	-21.1	7.6	4.7
CCn1c(O)c(/C=N/N=C/c2ccc(OC)cc2)c2cc(C3=NNC(=O)CC3)ccc21	4.7	7.3	12.9	17.8*	-1.4	13.8	7.3	7.1
COc1ccc(-c2sc3ccc(N4CCOCC4)cc3c2C#CC2(O)CCCCC2)cc1	12.8*	-24.6	5.8	31.9*	4.4	-46.3	45.2*	10.9
O=C(O)c1cncc(C#Cc2ccccc2)c1	2.8	17.5	6.3	-2.2	-3.4	-10.3	/	/
COc1ccc(S(=O)(=O)N(CCc2ccccc2)CC(N)=O)cc1	3.0	6.9	0.4	-1.5	-1.3	-8.4	/	/
O=C(CSc1nc(-c2ccc(F)cc2)cc(C(F)(F)F)n1)Nc1ccc2c(c1)OCO2	0.2	0.4	1.7	16.7*	-0.1	-0.8	-0.2	4.3
O=C(Nc1cc(-c2nc3ccccc3s2)ccc1Cl)c1ccc2c(c1)OCO2	3.0	-0.7	6.2	24.2*	0.1	-10.4	20.7*	1.9
CSc1ccc(/C=C/C(=O)OCC(=O)c2ccc[nH]2)cc1	13.1*	-4.7	5.3	21.6*	1.3	12.9	-1.0	6.3
O=C1CC(N2CCC(c3nc4ccccc4o3)CC2)C(=O)N1 (stereo unspecified)	3.2	7.4	5.1	-0.3	-1.5	-9.4	/	/
Cc1c(NS(C)(=O)=O)cccc1-c1nc2cccnc2s1	-1.4	5.0	0.0	0.2	-0.9	4.1	/	/
O=C(NCc1csc2ccccc12)Nc1cc(Cl)cc(Cl)c1	2.2	-16.6	13.9	16.1*	3.4	-5.7	-0.9	3.9
COc1ccc(OCC(=O)Nc2cc3oc4ccccc4c3cc2OC)cc1	-1.4	11.9	-6.5	37.7*	-1.9	11.9	12.0*	13.6
O=C1Nc2ccc(Br)cc2C1=C1CCCCC1	-1.4	-4.1	9.4	3.4	0.8	5.2	/	/
CC(c1ccccc1)c1nnc(NC(=O)c2ccc3c(c2)OCO3)s1 (stereo unspecified)	2.9	-15.1	3.4	15.1*	3.0	-32.9	-2.2	4.4
COCC(=O)Nc1sc2c(c1C(=O)OC)CCCC2	3.5	-15.2	-10.0	-3.3	2.9	7.2	/	/
Cc1ccc(N2C(=O)c3ccccc3C2=O)nc1	-0.8	15.6	3.3	-1.4	-3.3	3.2	/	/
Cc1cccc(NC(=O)Nc2ccc(C)cc2Br)c1	8.4	-52.3	5.7	11.8*	9.8	-39.3	3.0	9.1
CC(=O)Nc1ccc(S(=O)(=O)NC2(C(F)(F)F)NC(=O)N(C3CCCC3)C2=O)cc1 (stereo unspecified)	-4.6	-3.8	16.6	1.0	0.8	7.0	/	/
Cc1ccc(C)c(OCCn2cc(/C=C(\C#N)C(=O)NCc3ccco3)c3ccccc32)c1	0.1	-2.2	19.5	11.4*	0.4	-6.3	12.2*	9.1
O=C(CN1CCN(c2ccccc2)CC1)Nc1ccc(Oc2ccccc2)cc1	4.9	-7.0	4.3	18.6*	1.2	-13.2	5.7	5.1
CCOC(=O)c1cc(OCC)c2c(ccc3cc(OC)ccc32)n1	/	/	6.6	-2.5	/	/	/	/
Cc1ccc(-c2nnc(-c3ccc4ccccc4c3)o2)cc1	2.6	-8.6	3.0	10.2*	1.7	-10.3	-3.7	1.1
O=C(CN1c2ccccc2Sc2ccccc21)NNC(=O)Nc1ccc(Cl)cc1	1.6	-42.6	5.4	2.7	8.4	-11.1	/	/
SMILES	HTR5A ag	OPRM1-OPRD1 inv	MC4R antagonist	MC4R barr agon	OPRM1-OPRD1 ag	HTR5A inv ag	MC4R barr conf	MOR-DOR barr ag
O=C(Nc1ccc(Cl)cc1)C1C2CCC3C(CCC21)C3(Cl)Cl (stereo unspecified)	4.1	-30.5	4.4	7.6	5.4	-10.4	/	/
CCOC(=O)c1c2c(n(C)c1C)C(=O)C(=O)c1ccc(Br)cc1-2	5.8	-42.1	-1.8	-1.1	7.7	5.1	/	/
CCc1ccc(C(O)c2ncc(-c3ccc4ccccc4c3)[nH]2)cc1 (stereo unspecified)	/	/	9.6	17.3*	/	/	6.8	8.5
CC(=O)c1ccc(-n2c(CCC(=O)O)ccc2-c2ccccc2)cc1	2.3	-3.6	19.8	-2.2	0.7	-8.7	/	/
Cc1cccc(NC(=O)C2C3CCC4C(CCC32)C4(Cl)Cl)c1 (stereo unspecified)	4.7	-9.2	7.3	13.5*	1.7	-19.5	1.6	1.7
NS(=O)(=O)c1ccc(CCNC(=S)NC(=O)c2ccccc2Br)cc1	2.6	13.1	-0.3	-0.9	-2.7	-10.1	/	/
O=C(Nc1ccccc1)Nc1cc(OCC(F)(F)F)cc(OCC(F)(F)F)c1	5.9	-88.9	17.2	10.4*	12.5	-16.2	1.9	8.2
CCCc1c(C(=O)N/N=C/c2cccc3ccccc23)nnn1-c1nonc1N	2.7	-4.7	11.5	17.5*	0.9	-10.0	1.4	3.2
COc1ccc2nc(/C=N/NC(=O)[C@@H]3CCCN3C(=O)OC(C)(C)C)ccc2c1	1.1	12.2	-1.4	-2.6	-2.4	-3.4	/	/
CC1CCN(CC(=O)Nc2cccc(C(=O)Nc3cccc(C(F)(F)F)c3)c2)CC1	9.3	-43.5	8.0	1.8	6.0	-26.3	/	/
N#C/C(=C\c1cn(CCOc2ccccc2)c2ccccc12)C(=O)NCc1cccs1	-4.3	-1.5	7.7	22.9*	0.3	15.0	6.1	6.6
O=C(NCC(c1ccccc1)N1CCCC1)C1CCN(C(=O)Nc2ccccc2)CC1 (stereo unspecified)	-1.4	4.8	-5.5	-2.4	-0.9	3.8	/	/
Cn1nc(C(=O)Nc2ccc(Br)cc2)cc1C(=O)Nc1ccc(Br)cc1	-0.2	5.3	7.2	0.6	-1.1	0.6	/	/
